ChEMBL document CHEMBL1154683, “Bis(dialkylaminethiocarbonyl)disulfides as potent and selective monoglyceride lipase inhibitors” (J Med Chem, 2009)
Residue numbers refer to the chain shown, from its start. Active and inactive are the calls of the source. No cut-off for these calls is given here.

Key:
[1] = target: T1, Monoglyceride lipase (Homo sapiens, UniProt Q99685); assay: Inhibition of human MGL activity using [3H]2-oleoylglycerol substrate by liquid scintillation counting
T1 sequence (Q99685 whole entry): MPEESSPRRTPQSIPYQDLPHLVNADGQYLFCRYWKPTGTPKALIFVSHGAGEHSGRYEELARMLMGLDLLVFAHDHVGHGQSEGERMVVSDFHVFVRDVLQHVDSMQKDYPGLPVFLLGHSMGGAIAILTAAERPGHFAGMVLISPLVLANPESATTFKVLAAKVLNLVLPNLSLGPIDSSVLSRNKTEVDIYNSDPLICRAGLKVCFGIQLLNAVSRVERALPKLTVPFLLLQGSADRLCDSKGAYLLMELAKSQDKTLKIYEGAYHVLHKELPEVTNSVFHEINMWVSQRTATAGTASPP
Summary of the method: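 Recombinant human MGL was used, and inhibition was expressed as pIC50.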

[2] = target: T2, Fatty-acid amide hydrolase 1 (Homo sapiens, UniProt O00519); assay: Inhibition of human recombinant FAAH-maltose binding protein
T2 sequence (O00519 whole entry): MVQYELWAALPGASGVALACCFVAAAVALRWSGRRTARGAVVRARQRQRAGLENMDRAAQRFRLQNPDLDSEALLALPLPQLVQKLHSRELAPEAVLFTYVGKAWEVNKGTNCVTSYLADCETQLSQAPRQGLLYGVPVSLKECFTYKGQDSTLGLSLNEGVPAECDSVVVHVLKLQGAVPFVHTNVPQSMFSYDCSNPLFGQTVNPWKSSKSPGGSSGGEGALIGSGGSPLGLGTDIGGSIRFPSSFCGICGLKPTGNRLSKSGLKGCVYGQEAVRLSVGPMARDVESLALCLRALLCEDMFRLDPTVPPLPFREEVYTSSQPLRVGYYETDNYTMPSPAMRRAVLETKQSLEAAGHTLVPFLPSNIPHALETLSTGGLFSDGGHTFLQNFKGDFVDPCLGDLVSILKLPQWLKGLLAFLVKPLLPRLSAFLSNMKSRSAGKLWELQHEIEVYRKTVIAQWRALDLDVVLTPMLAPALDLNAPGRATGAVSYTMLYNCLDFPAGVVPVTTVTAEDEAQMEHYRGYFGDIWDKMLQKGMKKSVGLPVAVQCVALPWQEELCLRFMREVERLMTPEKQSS

[3] = target: T3, Monoglyceride lipase (Homo sapiens) (UniProt Q99685); assay: Inhibition of human MGL activity using [3H]2-oleoylglycerol substrate at 10 uM by liquid scintillation counting
T3 sequence (whole entry): T1 sequence (Q99685 whole entry)
Summary of the method: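 Single-point screen on recombinant human MGL at 10 μM, with a parallel screen at 100 μM.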

[4] = organism: Homo sapiens; assay: Selectivity ratio for human MGL activity to human recombinant FAAH
[5] = target: T3, Monoglyceride lipase (Homo sapiens); assay: Inhibition of human MGL activity using [3H]2-oleoylglycerol substrate assessed as reversible enzyme activity in presence of 1,4-dithio-DL-threitol
Summary of the method: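 Recombinant human MGL incubated with inhibitor to allow disulfide bond formation. DTT (10^-2 M) was then added before substrate addition and the MGL activity read.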

[6] = target: T3, Monoglyceride lipase (Homo sapiens); assay: Inhibition of human MGL activity using [3H]2-oleoylglycerol substrate at 10 nM measured upto 1 hr by high dilution reversibility assay
Summary of the method: (§1)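 Recombinant human MGL preincubated with inhibitor at 30, 10 or 3 μM, then diluted 300-fold before substrate addition, giving 100, 33.3 and 10 nM during the activity read. Activity was followed up to 1 h postdilution and compared with a DMSO-preincubated control.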

[7] = target: Monoglyceride lipase (Homo sapiens, UniProt Q99685, C208A); assay: Inhibition of human MGL C208A mutant using [3H]2-oleoylglycerol substrate
Sequence of Monoglyceride lipase (Homo sapiens, UniProt Q99685, C208A) (Q99685 whole entry C208A): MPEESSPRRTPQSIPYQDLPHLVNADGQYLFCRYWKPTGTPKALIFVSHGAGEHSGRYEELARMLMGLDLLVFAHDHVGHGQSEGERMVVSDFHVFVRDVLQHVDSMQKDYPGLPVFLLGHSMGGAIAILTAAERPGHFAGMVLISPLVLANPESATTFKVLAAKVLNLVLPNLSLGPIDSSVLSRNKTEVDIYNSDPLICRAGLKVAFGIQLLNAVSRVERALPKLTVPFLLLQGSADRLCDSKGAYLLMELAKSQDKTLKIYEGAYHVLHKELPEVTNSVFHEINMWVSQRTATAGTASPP

[8] = test system: T4, Monoglyceride lipase (Homo sapiens), Q99685 [C208A,C242A]; assay: Inhibition of human MGL C208A/C242A double mutant using [3H]2-oleoylglycerol substrate
T4 sequence (whole entry): T1 sequence (Q99685 whole entry) with C208A, C242A

[9] = target: T5, Aldehyde dehydrogenase, mitochondrial (Rattus norvegicus, UniProt P11884); assay: Inhibition of recombinant rat ALDH activity in liver mitochondria
T5 sequence (P11884 whole entry): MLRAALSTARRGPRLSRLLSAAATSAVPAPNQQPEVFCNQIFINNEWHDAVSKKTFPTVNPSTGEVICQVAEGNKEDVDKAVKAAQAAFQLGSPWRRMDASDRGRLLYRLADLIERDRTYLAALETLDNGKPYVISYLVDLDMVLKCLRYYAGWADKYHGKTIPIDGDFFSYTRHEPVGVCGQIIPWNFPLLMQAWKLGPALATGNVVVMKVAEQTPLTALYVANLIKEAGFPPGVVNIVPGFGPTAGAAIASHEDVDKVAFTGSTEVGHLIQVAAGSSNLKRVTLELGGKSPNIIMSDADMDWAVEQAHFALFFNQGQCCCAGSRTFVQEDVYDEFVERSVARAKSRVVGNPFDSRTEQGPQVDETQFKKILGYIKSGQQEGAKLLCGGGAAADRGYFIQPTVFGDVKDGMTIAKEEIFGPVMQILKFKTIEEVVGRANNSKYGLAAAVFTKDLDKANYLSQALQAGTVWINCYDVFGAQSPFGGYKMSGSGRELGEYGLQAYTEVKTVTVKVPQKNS

[10] = target: T3, Monoglyceride lipase (Homo sapiens); assay: Inhibition of human MGL activity using [3H]2-oleoylglycerol substrate at 33.3 nM measured upto 1 hr by high dilution reversibility assay; summary of the method: as §1
[11] = target: T3, Monoglyceride lipase (Homo sapiens); assay: Inhibition of human MGL activity using [3H]2-oleoylglycerol substrate at 100 nM measured upto 1 hr by high dilution reversibility assay; summary of the method: as §1
[12] = target: Monoglyceride lipase (Homo sapiens, UniProt Q99685, C242A); assay: Inhibition of human MGL C242A mutant using [3H]2-oleoylglycerol substrate
Sequence of Monoglyceride lipase (Homo sapiens, UniProt Q99685, C242A) (Q99685 whole entry C242A): as the sequence (Q99685 whole entry C208A) above, with A208C, C242A counted along it

SMILES | IC50 [1] [µM] | IC50 [2] [µM] | inhibition [3] [%] | further results
CCN(CC)C(=S)SC [METHYLDIETHYL CARBAMODITHIOATE] | > 1000 | > 1000 |  | 
S=C(SSC(=S)N1CCCCC1)N1CCCCC1 [BIS(PIPERIDINYLTHIOCARBONYL)DISULFIDE] | 0.316 | > 1000 | > 50 | 
CN(C(=S)SSC(=S)N(C)C1CCCCC1)C1CCCCC1 | 0.141 | 4.79 | > 50 | 
CCCCCCCCCCCCCCCCN(CC)C(=S)SSC(=S)N(CC)CCCCCCCCCCCCCC | 10.5 | > 1000 | > 50 | 
CN(Cc1ccccc1)C(=S)SSC(=S)N(C)Cc1ccccc1 | 0.437 | > 1000 | > 50 | 
S=C(SSC(=S)N1CCOCC1)N1CCOCC1 | 0.219 | 79.4 | > 50 | 
CCN(CC)C(=S)CSC(=S)N(CC)CC [(DIETHYLTHIOCARBAMOYL)METHYLENE DIETHYLCARBAMODITHIOATE] | 19.1 | > 1000 | > 50 | 
S=C(SSC(=S)N1CCCC1)N1CCCC1 [BIS(PYRROLIDINYLTHIOCARBONYL)DISULFIDE] | 0.912 | > 1000 | > 50 | 
S=C(SSC(=S)N1CCc2ccccc2C1)N1CCc2ccccc2C1 | 0.347 | > 1000 | > 50 | 
S=C(SSC(=S)N1CCSCC1)N1CCSCC1 | 0.316 | 25.1 | > 50 | 
CSC(=S)N1CCOCC1 | > 1000 | > 1000 | > 50 | 
CN(C(=S)SSC(=S)N(C)c1ccccc1)c1ccccc1 | 0.741 | 33.9 | > 50 | 
S=C(SSC(=S)N1CCCCCC1)N1CCCCCC1 | 0.813 | > 1000 | > 50 | 
S=C(CSC(=S)N1CCOCC1)N1CCOCC1 | 15.5 | > 1000 | > 50 | 
O=C(CSC(=S)N1CCOCC1)N1CCOCC1 | 219 | > 1000 | > 50 | 
S=C(SCSC(=S)N1CCOCC1)N1CCOCC1 | 102 | > 1000 | > 50 | 
CN(C)C(=S)SC(=S)N1CCOCC1 | 6.46 | > 1000 | > 50 | 
CCCCC/C=C\C/C=C\C/C=C\C/C=C\CCCC(=O)C(F)(F)F [ARACHIDONYL TRIFLUOROMETHYLKETONE] | 6.46 | 0.0123 |  | Selectivity ratio [4]: 0.002
S=C(SSC(=S)N1CCN(Cc2ccccc2)CC1)N1CCN(Cc2ccccc2)CC1 | 5.01 | 170 | > 50 | 
O=C(Nc1cccc(-c2ccccc2)c1)OC1CCCCC1 | 10 | 5.75 |  | Selectivity ratio [4]: 0.57
C1CN(SSN2CCOCC2)CCO1 [DITHIODIMORPHOLINE] | 11.2 | > 1000 | > 50 | 

SMILES | IC50 [1] [µM] | IC50 [2] [µM] | inhibition [3] [%] | further results
S=C(SSC(=S)N1CCCc2ccccc21)N1CCCc2ccccc21 | 0.741 | > 1000 | > 50 | 
CN1CCN(C(=S)SSC(=S)N2CCN(C)CC2)CC1 | 0.11 | 200 | > 50 | Activity [5]: Active; Activity [6]: Active; IC50 [7]: 8.32 µM; Activity [8]: inactive; IC50 [9]: 15.8 µM; Activity [10]: Active; Activity [11]: Active; IC50 [12]: 0.302 µM
COc1nn(-c2ccc(NC(=O)OCc3ccccc3)c(C)c2)c(=O)o1 | 0.0204 | 0.0776 |  | Selectivity ratio [4]: 3
S=C(SSC(=S)N1CCC(Cc2ccccc2)CC1)N1CCC(Cc2ccccc2)CC1 | 6.92 | > 1000 | > 50 | 
CN1CCN(C(=S)SCSC(=S)N2CCN(C)CC2)CC1 | 95.5 | > 1000 | > 50 | 
CC1CCCC(C)N1C(=S)SSC(=S)N1C(C)CCCC1C (centres undefined) | 0.479 | > 1000 | > 50 | 
CN(C)C(=S)SSC(=S)N(C)C [THIRAM] | 0.977 | 44.7 | > 50 | Selectivity ratio [4]: 45
CCN(CC)SSN(CC)CC | 7.94 | > 1000 | > 50 | 
CCN(CC)C(=S)SCSC(=S)N(CC)CC | 20.9 | > 1000 | > 50 | 
CCN(Cc1ccccc1)C(=S)SSC(=S)N(CC)Cc1ccccc1 | 4.07 | > 1000 | > 50 | 
S=C(SSC(=S)N(Cc1ccccc1)Cc1ccccc1)N(Cc1ccccc1)Cc1ccccc1 [BIS(DIBENZYLAMINETHIOCARBONYL)DISULFIDE] | 9.55 | > 1000 | > 50 | 
CCCCC/C=C\C/C=C\C/C=C\C/C=C\CCCCN1C(=O)CCC1=O | 1.12 | 2.19 |  | Selectivity ratio [4]: 1.95
CN(C)C(=S)SC(=S)N(C)C [BIS(DIMETHYLAMINETHIOCARBONYL)MONOSULFIDE] | 12.3 | > 1000 | > 50 | 
CN(C)C(=O)n1nnnc1Cc1ccc(-c2ccccc2)cc1 | 0.055 |  |  | 
C1CCN(SSN2CCCCC2)CC1 | 9.55 | > 1000 | > 50 | 
CC1CCN(C(=S)SSC(=S)N2CCC(C)CC2)CC1 | 0.269 | > 1000 | > 50 | 
CCN(CC)C(=O)CSC(=S)N(CC)CC [(DIETHYLCARBAMOYL)METHYLENE DIETHYLCARBAMODITHIOATE] | 631 | > 1000 | > 50 | 
CCN(CC)C(=S)SSC(=S)N(CC)CC | 1.26 | 363 | > 50 | 
S=C(SSC(=S)N1CCN(C2CCCCC2)CC1)N1CCN(C2CCCCC2)CC1 | 0.166 | > 1000 | > 50 | 
S=C(SSC(=S)N1CCN(c2ccccc2)CC1)N1CCN(c2ccccc2)CC1 | 0.49 | 135 | > 50 | 
